Data taken from ChEMBL document CHEMBL2146396, “Design, synthesis and evaluation of novel metalloproteinase inhibitors based on L-tyrosine scaffold” (Bioorg Med Chem, 2012).

Experiments:
[1] = biological target: 72 kDa type IV collagenase (Homo sapiens, UniProt P08253); assay: Inhibition of MMP2 using BML-P125-9090 as substrate after 30 mins by microplate reader analysis
In short: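 Colorimetric kit assay. Enzyme and inhibitor were preincubated 30 min at 37 °C in assay buffer equilibrated to 37 °C. Substrate was then added to start the reaction. A412 was read continuously at 1 min intervals for 10 min. IC50 was derived from the readings.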

Histone deacetylase 8 = biological target: T1, Histone deacetylase 8 (Homo sapiens, UniProt Q9BY41); assay: Inhibition of HDAC8 after 45 mins by microplate fluorometric analysis
T1 sequence (Q9BY41 whole entry): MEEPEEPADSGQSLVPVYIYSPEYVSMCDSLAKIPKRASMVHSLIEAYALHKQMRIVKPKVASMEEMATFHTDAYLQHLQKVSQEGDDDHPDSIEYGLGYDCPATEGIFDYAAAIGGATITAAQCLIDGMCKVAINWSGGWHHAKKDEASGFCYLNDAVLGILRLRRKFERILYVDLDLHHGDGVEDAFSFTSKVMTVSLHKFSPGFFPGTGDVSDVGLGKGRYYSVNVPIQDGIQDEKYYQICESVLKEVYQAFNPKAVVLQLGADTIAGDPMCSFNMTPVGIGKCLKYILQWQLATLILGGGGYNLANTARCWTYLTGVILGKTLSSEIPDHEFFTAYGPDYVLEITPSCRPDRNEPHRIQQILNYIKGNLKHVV

Chain of 72 kDa type IV collagenase (P08253 whole entry): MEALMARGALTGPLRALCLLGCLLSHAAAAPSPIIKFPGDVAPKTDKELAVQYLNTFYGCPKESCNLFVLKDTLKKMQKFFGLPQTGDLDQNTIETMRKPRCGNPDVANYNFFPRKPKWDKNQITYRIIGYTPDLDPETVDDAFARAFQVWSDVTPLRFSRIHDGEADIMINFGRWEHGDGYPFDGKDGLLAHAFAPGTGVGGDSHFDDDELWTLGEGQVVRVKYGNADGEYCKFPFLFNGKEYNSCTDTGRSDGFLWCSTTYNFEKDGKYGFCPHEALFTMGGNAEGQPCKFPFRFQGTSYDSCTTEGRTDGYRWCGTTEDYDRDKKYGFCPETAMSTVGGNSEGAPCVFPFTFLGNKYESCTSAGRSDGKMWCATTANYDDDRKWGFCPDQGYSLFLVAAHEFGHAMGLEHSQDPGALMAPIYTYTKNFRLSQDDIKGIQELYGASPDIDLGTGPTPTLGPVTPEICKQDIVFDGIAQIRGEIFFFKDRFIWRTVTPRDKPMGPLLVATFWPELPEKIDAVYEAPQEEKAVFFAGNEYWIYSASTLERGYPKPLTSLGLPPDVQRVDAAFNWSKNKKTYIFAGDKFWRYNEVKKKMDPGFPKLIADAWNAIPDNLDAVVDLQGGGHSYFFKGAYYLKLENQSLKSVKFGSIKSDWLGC

Structure (SMILES) | IC50 [1] [µM] | IC50 (Histone deacetylase 8) [µM]
COC(=O)[C@H](Cc1ccc(OCCc2ccccc2)cc1)NS(=O)(=O)c1ccc(C)cc1 | 6.3 | 962
CC(=O)N[C@@H](Cc1ccc(OCc2ccccc2)cc1)C(=O)O | 3 | 36.9
COC(=O)[C@H](Cc1ccc(OCCc2ccccc2)cc1)NS(C)(=O)=O | 2.4 | > 1000
Cc1ccc(C(=O)N[C@@H](Cc2ccc(OCCc3ccccc3)cc2)C(=O)O)cc1 | 4.5 | 386
COC(=O)[C@H](Cc1ccc(OCCc2ccccc2)cc1)NC(C)=O | 12.5 | 825
COC(=O)[C@H](Cc1ccc(OCc2ccccc2)cc1)NS(=O)(=O)c1ccc(C)cc1 | 10.7 | > 1000
COC(=O)[C@H](Cc1ccc(OCCc2ccccc2)cc1)NC(=O)c1ccc(C)cc1 | 85.5 | > 1000
COC(=O)[C@H](Cc1ccc(OCc2ccccc2)cc1)NC(=O)c1ccccc1 | 67.5 | > 1000
O=C(N[C@@H](Cc1ccc(OCc2ccccc2)cc1)C(=O)NO)c1ccccc1 | 1.7 | 9.3
Cc1ccc(C(=O)N[C@@H](Cc2ccc(OCCc3ccccc3)cc2)C(=O)NO)cc1 | 3.9 | 52.5
O=C(N[C@@H](Cc1ccc(OCc2ccccc2)cc1)C(=O)O)c1ccccc1 | 9.8 | 111
COC(=O)[C@H](Cc1ccc(OCc2ccccc2)cc1)NC(C)=O | 27.6 | 872
COC(=O)[C@H](Cc1ccc(OCc2ccccc2)cc1)NC(=O)c1ccc(C)cc1 | 83.7 | > 1000
COC(=O)[C@H](Cc1ccc(OCc2ccccc2)cc1)NS(C)(=O)=O | 17.8 | 754
Cc1ccc(C(=O)N[C@@H](Cc2ccc(OCc3ccccc3)cc2)C(=O)O)cc1 | 8.1 | > 1000
O=C(N[C@@H](Cc1ccc(OCCc2ccccc2)cc1)C(=O)O)c1ccccc1 | 7.6 | 253
COC(=O)[C@H](Cc1ccc(OCCc2ccccc2)cc1)NC(=O)c1ccccc1 | 74.6 | > 1000
Cc1ccc(S(=O)(=O)N[C@@H](Cc2ccc(OCc3ccccc3)cc2)C(=O)O)cc1 | 2.5 | 505

The next compounds have a lower IC50 [1] than those just listed; values first:

IC50 [1] [µM] | IC50 (Histone deacetylase 8) [µM] | Structure (SMILES)
1.4 | 47.2 | CS(=O)(=O)N[C@@H](Cc1ccc(OCc2ccccc2)cc1)C(=O)O
0.9 | 27.8 | O=C(N[C@@H](Cc1ccc(OCCc2ccccc2)cc1)C(=O)NO)c1ccccc1
0.75 | 121 | CC(=O)N[C@@H](Cc1ccc(OCCc2ccccc2)cc1)C(=O)O
0.46 | 30.7 | Cc1ccc(C(=O)N[C@@H](Cc2ccc(OCc3ccccc3)cc2)C(=O)NO)cc1
0.27 | > 1000 | Cc1ccc(S(=O)(=O)N[C@@H](Cc2ccc(OCCc3ccccc3)cc2)C(=O)O)cc1
0.12 | 102 | CS(=O)(=O)N[C@@H](Cc1ccc(OCCc2ccccc2)cc1)C(=O)O
0.067 | 3.6 | CS(=O)(=O)N[C@@H](Cc1ccc(OCc2ccccc2)cc1)C(=O)NO
0.037 | 5.8 | CC(=O)N[C@@H](Cc1ccc(OCc2ccccc2)cc1)C(=O)NO
0.029 | 9.5 | CS(=O)(=O)N[C@@H](Cc1ccc(OCCc2ccccc2)cc1)C(=O)NO
0.025 | 42.4 | Cc1ccc(S(=O)(=O)N[C@@H](Cc2ccc(OCc3ccccc3)cc2)C(=O)NO)cc1
0.017 | 82.5 | Cc1ccc(S(=O)(=O)N[C@@H](Cc2ccc(OCCc3ccccc3)cc2)C(=O)NO)cc1
0.014 |  | COc1ccc(S(=O)(=O)N(CC(=O)NO)CC(C)C)cc1
0.013 | 14.4 | CC(=O)N[C@@H](Cc1ccc(OCCc2ccccc2)cc1)C(=O)NO
